# Published values collected from several papers.
# Compare with care: the assays were run in different laboratories.
# Observed: microbial growth
SMILES,organism,test,test system,conditions,MIC
O=c1c2cc(Br)ccc2nc(/C=C/c2ccc([N+](=O)[O-])cc2)n1-c1cccc(O)c1,Enterococcus faecium,broth dilution,NCTC7171,,> 128 µg/mL
CCCCCCCCCC(=O)N[C@@H](Cc1c[nH]c2ccccc12)C(=O)N[C@H](CC(N)=O)C(=O)N[C@@H](CC(=O)O)C(=O)N[C@@H]1C(=O)NCC(=O)N[C@@H](CCCN)C(=O)N[C@@H](CC(=O)O)C(=O)N[C@H](C)C(=O)N[C@@H](CC(=O)O)C(=O)NCC(=O)N[C@H](CO)C(=O)N[C@@H]([C@H](C)CC(=O)O)C(=O)N[C@@H](CC(=O)c2ccccc2N)C(=O)O[C@@H]1C,Enterococcus faecium,broth dilution,,drug-resistant strain,0.25 µg/mL
O=c1c2ccccc2nc(/C=C/c2ccc([N+](=O)[O-])cc2)n1-c1ccc(O)cc1,Enterococcus faecium,broth dilution,NCTC7171,,64 µg/mL
COC(=O)c1cc(-c2cccc(NC(=O)Nc3ccccc3C)c2)on1,Mycobacteroides chelonae,broth dilution,ATCC35752,48 h,> 64 µg/mL
CCOC(=O)CON,Candida albicans,,28A,,32 µg/mL
C=C(NC(=O)C(=C)NC(=O)c1csc(C2=N[C@@H]3c4csc(n4)[C@H]4NC(=O)c5csc(n5)[C@H]([C@](C)(O)[C@@H](C)O)NC(=O)[C@H]5CSC(=N5)/C(=C/C)NC(=O)[C@H]([C@@H](C)O)NC(=O)c5csc(n5)[C@]3(CC2)NC(=O)[C@H](C)NC(=O)C(=C)NC(=O)[C@H](C)NC(=O)[C@H]([C@@H](C)CC)N[C@@H]2C=Cc3c([C@H](C)O)cc(nc3[C@H]2O)C(=O)O[C@@H]4C)n1)C(N)=O,Enterococcus faecium,,,,0.12 µg/mL
CCCCCC/C=C\CCCCCCCCCc1cc(O)cc(O)c1,Enterococcus faecium,broth dilution,,drug-resistant strain,64 µg/mL
OC(Cn1cncn1)(Cn1cncn1)c1ccc(F)cc1F,Candida albicans,,28A,,> 128 µg/mL
COC(=O)c1cc(-c2cccc(NC(=O)Nc3ccccc3)c2)on1,Mycobacteroides chelonae,broth dilution,ATCC35752,48 h,> 64 µg/mL
CN[C@H](CC(C)C)C(=O)N[C@H]1C(=O)N[C@@H](CC(N)=O)C(=O)N[C@H]2C(=O)N[C@H]3C(=O)N[C@H](C(=O)N[C@H](C(=O)O)c4cc(O)cc(O)c4-c4cc3ccc4O)[C@H](O)c3ccc(c(Cl)c3)Oc3cc2cc(c3O[C@@H]2O[C@H](CO)[C@@H](O)[C@H](O)[C@H]2O[C@H]2C[C@](C)(N)[C@H](O)[C@H](C)O2)Oc2ccc(cc2Cl)[C@H]1O,Enterococcus faecium,,ATCCBAA2317 VRE,drug-resistant strain,250 µg/mL
O=c1c2ccccc2nc(CCc2ccccc2)n1-c1cccc(O)c1,Enterococcus faecium,broth dilution,NCTC7171,,> 128 µg/mL
COC(=O)c1cc(-c2cccc(NC(=O)Nc3ccc(Cl)c(Cl)c3)c2)on1,Mycobacteroides chelonae,broth dilution,ATCC35752,48 h,> 64 µg/mL
O=c1c2ccccc2nc(Cc2ccccc2)n1-c1cccc(O)c1,Enterococcus faecium,broth dilution,NCTC7171,,128 µg/mL
COC(=O)c1cc(-c2ccc(OC)c(NC(=O)Nc3ccc(Cl)c(Cl)c3)c2)on1,Mycobacteroides chelonae,broth dilution,ATCC35752,48 h,> 64 µg/mL
